In brackets after ≈: the same amount, converted by molar mass.
Assays:
[1] = target: T1, Orotidine phosphate decarboxylase (Plasmodium falciparum, UniProt Q8T6J6); assay: Inhibition of Plasmodium falciparum ODCase by isothermal titration calorimetry
T1 sequence (Q8T6J6 whole entry): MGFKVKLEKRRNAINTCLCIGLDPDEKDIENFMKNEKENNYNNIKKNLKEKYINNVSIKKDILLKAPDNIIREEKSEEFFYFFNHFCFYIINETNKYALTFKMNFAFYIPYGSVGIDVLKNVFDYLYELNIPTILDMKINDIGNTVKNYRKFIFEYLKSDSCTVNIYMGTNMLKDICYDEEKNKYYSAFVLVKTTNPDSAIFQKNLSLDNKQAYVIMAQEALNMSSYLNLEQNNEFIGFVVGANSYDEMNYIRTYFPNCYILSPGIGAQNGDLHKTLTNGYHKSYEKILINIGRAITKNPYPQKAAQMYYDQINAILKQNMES
Procedure, shortened: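 Recombinant P. falciparum enzyme, preincubated overnight at room temperature in 50 mM Tris, 40 mM NaCl, 20 mM DTT. ITC at 37 °C in 50 mM Tris, 20 mM DTT, pH 7.5, with 60 nM enzyme and 12 μM substrate. Substrate injection into enzyme–inhibitor mix started the reaction. Triplicate runs; competitive Ki derived from rate versus [S] and double-reciprocal plots.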

[2] = target: Orotidine 5'-phosphate decarboxylase (Methanobacterium thermoautotrophicum, UniProt O26232); assay: Inhibition of Methanobacterium thermoautotrophicum ODCase by isothermal titration calorimetry; design: species or system Methanothermobacter thermautotrophicus
Orotidine 5'-phosphate decarboxylase, sequence (O26232 whole entry): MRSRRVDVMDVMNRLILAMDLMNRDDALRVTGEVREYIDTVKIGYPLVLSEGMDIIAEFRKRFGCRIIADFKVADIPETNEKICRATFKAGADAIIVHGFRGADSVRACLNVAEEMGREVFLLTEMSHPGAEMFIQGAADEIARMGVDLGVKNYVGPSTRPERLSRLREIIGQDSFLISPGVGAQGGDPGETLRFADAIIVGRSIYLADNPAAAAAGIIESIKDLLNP
Procedure, shortened: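 Recombinant M. thermoautotrophicum enzyme, preincubated overnight at room temperature in 50 mM Tris, 40 mM NaCl, 20 mM DTT. Activity read by ITC at 55 °C in 50 mM Tris, 20 mM DTT, pH 7.5, with 20 nM enzyme and 40 μM substrate; inhibitor 0–100 μM. Substrate injection into enzyme–inhibitor mix started the reaction. Triplicates; competitive Ki from rate versus [S] and double-reciprocal plots.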

[3] = target: T2, Uridine 5'-monophosphate synthase (Homo sapiens, UniProt P11172); assay: Inhibition of human ODCase by isothermal titration calorimetry
T2 sequence (P11172 whole entry): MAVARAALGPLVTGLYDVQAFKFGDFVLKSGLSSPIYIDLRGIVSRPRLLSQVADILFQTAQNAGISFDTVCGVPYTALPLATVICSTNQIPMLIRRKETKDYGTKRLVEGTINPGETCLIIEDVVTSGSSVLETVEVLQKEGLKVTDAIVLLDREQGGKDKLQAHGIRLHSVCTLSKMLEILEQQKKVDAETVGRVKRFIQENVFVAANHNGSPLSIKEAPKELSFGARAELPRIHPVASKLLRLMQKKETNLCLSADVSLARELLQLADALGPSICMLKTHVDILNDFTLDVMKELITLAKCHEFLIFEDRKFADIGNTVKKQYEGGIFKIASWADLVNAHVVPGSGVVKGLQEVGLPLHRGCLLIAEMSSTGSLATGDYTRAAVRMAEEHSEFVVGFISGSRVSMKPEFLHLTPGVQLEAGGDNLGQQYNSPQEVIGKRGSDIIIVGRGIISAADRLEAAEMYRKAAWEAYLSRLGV
Procedure, shortened: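 Recombinant human enzyme, preincubated overnight at room temperature in 50 mM Tris, 40 mM NaCl, 20 mM DTT. Substrate injection into enzyme–inhibitor mix started the reaction. Triplicates; competitive Ki from rate versus [S] and double-reciprocal analysis.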

[4] = tested on: Plasmodium falciparum; assay: Antimalarial activity against Plasmodium falciparum incubated for 48 hrs by fluorescence-based SYBR-green assay; assay type: functional, organism-based
Procedure, shortened: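 P. falciparum ItG line grown in human O erythrocytes in RPMI 1640 with 10% human serum and 50 μM hypoxanthine. Compound stock was 10 mg/mL in RPMI, filter-sterilized, then serially diluted up to 500 μg/mL with constant parasite numbers. Plates were held 48 h under 3% CO2/2% O2/95% N2 and read by SYBR Green/Triton X-100 fluorescence. Quadruplicates; IC50 by nonlinear regression of dose–response.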

Compound | Ki [1] | Ki [2] | Ki [3] | IC50 [4]
O=c1ccn([C@@H]2O[C@H](COP(=O)(O)O)[C@@H](O)[C@H]2O)c(=O)[nH]1 | 210 µM | 330 µM | 220 µM | 
O=c1nc(NO)ccn1[C@@H]1O[C@H](COP(=O)(O)O)[C@@H](O)[C@H]1O | > 1000 µM |  |  | 
O=c1nc(NO)ccn1[C@@H]1O[C@H](CO)[C@@H](O)[C@H]1O [N-HYDROXYCYTIDINE] |  |  |  | 610 µg/mL (≈ 2350 µM)

Other lines, results leading:

Ki [1] | Ki [2] | Ki [3] | IC50 [4] | Compound
22.1 µM | 11.1 µM |  |  | Nc1ccn([C@@H]2O[C@H](COP(=O)(O)O)[C@@H](O)[C@H]2O)c(=O)[n+]1[O-]
 |  |  | 411 µg/mL (≈ 1590 µM) | Nc1ccn([C@@H]2O[C@H](CO)[C@@H](O)[C@H]2O)c(=O)[n+]1[O-]
> 10000 µM | 1200 µM | 1400 µM |  | Nc1ccn([C@@H]2O[C@H](COP(=O)(O)O)[C@@H](O)[C@H]2O)c(=O)n1
